Cneo AK release = Cryptococcus neoformans cell lysis inducers, primary screen, AK release luminescence, single concentration | C. neoformans lysis, adenylate kinase release luminescence, 4 h; normalised: neutral wells 0, clomiphene wells 100 | lysis activity, % at 15 µM | hit rate 0.2% among 360,000 | AID 651654, 2012;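 active means mean lysis activity across replicates of at least 80%, whatever share of replicates individually reach that level; inactive means mean lysis activity below 80%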
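Material – log-phase Cryptococcus neoformans yeast cells · Input – 5 × 10^6 yeast cells/mL · Medium – fresh YPD growth medium · Doses – single compound concentration per well · Timing – static 4 h at 37 °C with compound, 1 h detection · Detection – adenylate kinase release luminescence · Read-out – signal increase indicating cell lysis · Control set – Clomiphene as positive lysis control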
DAGLB inhibitor = DAGLB lipase inhibitors, primary screen, biochemical, fluorescence, HTS; HEK293T DAGLB membrane lysate, EnzChek fluorogenic substrate; inhibition, % at 5.17 µM; hit rate 0.059% among 340,000; in the data active means inhibition above about 34%;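 further: 0% = enzyme with vehicle and 100% = wells lacking enzyme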
Target sequence (Q8NCG7 whole entry, looked up): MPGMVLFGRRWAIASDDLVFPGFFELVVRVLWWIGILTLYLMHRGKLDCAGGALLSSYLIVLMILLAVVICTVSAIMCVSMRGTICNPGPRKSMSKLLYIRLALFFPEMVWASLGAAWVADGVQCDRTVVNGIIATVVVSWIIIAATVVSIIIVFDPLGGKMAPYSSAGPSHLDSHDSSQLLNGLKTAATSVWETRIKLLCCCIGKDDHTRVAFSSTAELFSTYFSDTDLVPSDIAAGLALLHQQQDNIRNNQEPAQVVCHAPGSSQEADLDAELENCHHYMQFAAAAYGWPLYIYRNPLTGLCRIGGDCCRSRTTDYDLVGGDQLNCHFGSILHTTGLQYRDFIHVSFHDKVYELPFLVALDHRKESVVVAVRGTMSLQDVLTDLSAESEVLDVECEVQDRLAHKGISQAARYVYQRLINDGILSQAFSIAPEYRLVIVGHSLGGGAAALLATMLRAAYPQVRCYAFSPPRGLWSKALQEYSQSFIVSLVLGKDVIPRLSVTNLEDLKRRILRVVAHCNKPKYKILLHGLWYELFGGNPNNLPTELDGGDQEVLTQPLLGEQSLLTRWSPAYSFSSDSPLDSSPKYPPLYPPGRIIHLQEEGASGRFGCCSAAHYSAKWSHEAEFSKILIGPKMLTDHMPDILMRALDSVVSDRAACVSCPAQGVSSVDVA
Ecoli rRNA inh = reduced GFP signal of wild-type E. coli, primary screen, bacterial rRNA inhibitor project, GFP/RFP fluorescence, OD600, single point; E. coli WT GFP vs humanized-ribosome RFP mutants, 24 h; stronger effect = lower value; DMSO median 0, no signal -100; GFP signal change (wild-type ribosome), % (test concentration not listed); hit rate 1.6% among 350,000;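 active means significant combined selectivity score with lowered wild-type GFP, culture density cut under 30%, mutant RFP and density less affected; inactive means any of these conditions unmet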
iPSC survival up = enhancers of single-cell hiPSC survival, primary screen, ATPlite luminescence | survival enhancement, % at 20 µM | 100% = ROCK inhibitor wells, 0% = DMSO | hit rate 0.044% among 360,000; in the data active means survival enhancement above about 18%;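 further: cells exposed to compounds for 16 hours before the ATP read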
MT1-MMP act inh = blockers of MT1-MMP proenzyme processing, primary screen, HT1080 RFP-PRO-GFP cells, GFP/RFP fluorescence; hit rate 0.061% among 360,000; GFP/RFP ratio fluorescence, overnight; percent of plate control window, DMSO zero; AID 651647, 2012; GFP/RFP ratio change, % at 20 µM;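 active means GFP/RFP ratio change of at least 30% with cell ATP level not reduced by more than half and red fluorescence within 50% of control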
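Read-out: GFP/RFP fluorescence ratio; Test system: RFP-PRO-GFP reporter HT1080 cells; Compound dosing: single-point 20 µM compound, 1% DMSO; Times: overnight compound exposure at 37 °C.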
SKN-1 inh = suppressors of acrylamide-induced Pgst-4::GFP reporter in worms, primary screen, SKN-1 inhibitor project, whole organism, uHTS, GFP/RFP fluorescence ratio, strain VP596 | inhibition, % at 21.8 µM | AID 624304, 2012 | hit rate 0.49% among 360,000 | C. elegans VP596 Pgst-4::GFP/RFP ratio, 24 h;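 active means interference check ratio from 0.5 to 1.5 plus GFP to RFP signal ratio inhibition reaching or exceeding a fixed threshold, cut at about 30% in these data, passing the limit was not always enough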
Active calls of the source: *. An excerpt weighted towards active compounds, which were near 1.8% of everything screened.

Results for CCC(=O)Nc1ccc2c(c1)OC[C@@H](C)N(C(=O)COC)C[C@H](C)[C@H](OC)CN(C)C2=O ?
Cneo AK release: 6; Ecoli rRNA inh: 2

What do the screens show for `CCOC(=O)C(NCc1ccc(F)cc1)(NC(=O)c1ccccc1)C(F)(F)F` (stereo not drawn)?
Cneo AK release: -1; DAGLB inhibitor: -1; iPSC survival up: -1; MT1-MMP act inh: -4; SKN-1 inh: 14

How did CN(C)C(CNC(=O)c1cc(S(=O)(=O)N(C)c2ccccc2)ccc1Cl)c1cccs1 (stereo not drawn) do in these assays?
Cneo AK release: 0; DAGLB inhibitor: 0; Ecoli rRNA inh: -35*; iPSC survival up: 0; MT1-MMP act inh: 5; SKN-1 inh: -6

How did O=C(C[C@H]1C[C@H](C(=O)N2CCOCC2)[C@@]2(CCC3CCCC3)c3[nH]c4cc(-c5ccco5)ccc4c3CCN2C1=O)NCCC1=CCCCC1 do in these assays?
Cneo AK release: 0; DAGLB inhibitor: 6; iPSC survival up: 2; MT1-MMP act inh: -10; SKN-1 inh: 6

How did O=C(CSc1nnc(-c2c[nH]c3ccccc23)o1)N1CCCCC1 do in these assays?
Cneo AK release: -7; DAGLB inhibitor: -1; Ecoli rRNA inh: -33*; iPSC survival up: -1; MT1-MMP act inh: -3; SKN-1 inh: 8

What do the screens show for `CCCCCn1cnc2sc(-c3ccccc3)cc2c1=O`?
Cneo AK release: -3; DAGLB inhibitor: -22; iPSC survival up: 7; MT1-MMP act inh: -4; SKN-1 inh: 40*

What do the screens show for `Cc1ccc(C(=O)c2ccc([N+](=O)[O-])cc2)cc1`?
Cneo AK release: -4; DAGLB inhibitor: -10; iPSC survival up: -2; MT1-MMP act inh: 0; SKN-1 inh: 9

What do the screens show for `C[C@@H]1CN([C@@H](C)CO)C(=O)c2cccc(NS(C)(=O)=O)c2O[C@@H]1CN(C)C(=O)Nc1ccc2c(c1)OCO2`?
Cneo AK release: 88*; Ecoli rRNA inh: 1

How did Clc1ccc(-n2nnc(-c3cccnc3)n2)cc1Cl do in these assays?
Cneo AK release: 6; DAGLB inhibitor: -5; Ecoli rRNA inh: 9; iPSC survival up: -3; MT1-MMP act inh: -2; SKN-1 inh: 59*

Results for Cn1c(=O)c2c(-c3ccccc3)n(-c3cccc(O)c3)cc2n(C)c1=O ?
Cneo AK release: -1; Ecoli rRNA inh: 7; iPSC survival up: 0; MT1-MMP act inh: -10; SKN-1 inh: 9

How did CN1[C@H](C(=O)NC2CCC2)[C@@H](CO)[C@@H]2Cn3c(ccc(/C=C/c4ccccc4)c3=O)[C@@H]21 do in these assays?
Cneo AK release: -1; Ecoli rRNA inh: -2

Results for Clc1ccc2c(c1)c1ccccc1n2CN1CCOCC1 ?
Cneo AK release: -4; DAGLB inhibitor: -3; Ecoli rRNA inh: -33*; iPSC survival up: -5; MT1-MMP act inh: -1; SKN-1 inh: 12

What do the screens show for `CSc1nsc(SCc2ccc(Cl)cc2)n1`?
Cneo AK release: -4; DAGLB inhibitor: -6; Ecoli rRNA inh: -43*; iPSC survival up: -3; MT1-MMP act inh: 2; SKN-1 inh: 8

What do the screens show for `C[C@H]1CN([C@@H](C)CO)C(=O)c2cccc(NC(=O)c3ccc(-c4nccs4)cc3)c2O[C@H]1CN(C)CC1CCCCC1`?
Cneo AK release: 0; Ecoli rRNA inh: 0

How did O=S(=O)(Nc1ccc(Br)cc1)c1cccc2cccnc12 do in these assays?
DAGLB inhibitor: -3; Ecoli rRNA inh: -26*; iPSC survival up: 0; MT1-MMP act inh: 6; SKN-1 inh: 19

Results for Clc1ccccc1-c1nnc2sc(CCc3ccccc3)nn12 ?
Cneo AK release: -2; DAGLB inhibitor: 4; Ecoli rRNA inh: -19*; iPSC survival up: 0; MT1-MMP act inh: -3; SKN-1 inh: 13

Results for CCCN1CNC(=S)N(c2cc(C)ccc2C)C1 ?
Cneo AK release: 0; DAGLB inhibitor: 1; iPSC survival up: 2; MT1-MMP act inh: -2; SKN-1 inh: -18

How did O=C(c1ccccc1)N(C(=O)c1ccccc1)c1ccccc1 do in these assays?
Cneo AK release: -1; DAGLB inhibitor: -5; Ecoli rRNA inh: 8; iPSC survival up: 0; MT1-MMP act inh: -5; SKN-1 inh: 32

What do the screens show for `O=C(NCCc1ccccc1)c1ccc(S(=O)(=O)N2CCCCC2)cc1`?
Cneo AK release: 12; DAGLB inhibitor: 0; Ecoli rRNA inh: 4; iPSC survival up: 3; MT1-MMP act inh: 2; SKN-1 inh: -7

How did COc1ccc(C(C(=O)NC2CCCC2)N(C(=O)c2snc(-c3ccc(F)cc3)c2N)c2ccc(F)cc2)cc1 (stereo not drawn) do in these assays?
Cneo AK release: 0; DAGLB inhibitor: -4; iPSC survival up: -3; MT1-MMP act inh: -1; SKN-1 inh: 46*

What do the screens show for `O=C(C[C@H]1C[C@H]2c3cc(NC(=O)Cc4ccncc4)ccc3O[C@H]2[C@@H](CO)O1)NCc1ccccc1`?
Cneo AK release: -1; Ecoli rRNA inh: -2

How did COc1cc(NC(=O)c2ccccc2)c(OC)cc1Cl do in these assays?
Cneo AK release: 4; DAGLB inhibitor: -3; iPSC survival up: 3; MT1-MMP act inh: -3; SKN-1 inh: 12

What do the screens show for `COc1cccc2sc(N(CCCN(C)C)C(=O)c3sc4ccccc4c3Cl)nc12`?
Cneo AK release: 4; DAGLB inhibitor: 4; Ecoli rRNA inh: -43*; iPSC survival up: -3; MT1-MMP act inh: 2; SKN-1 inh: 7

What do the screens show for `CN(CCO)S(=O)(=O)c1ccc2c(c1)C(=NO)c1cc(S(=O)(=O)N(C)CCO)ccc1-2`?
Cneo AK release: 0; DAGLB inhibitor: -1; Ecoli rRNA inh: -27*; iPSC survival up: 0; MT1-MMP act inh: -1; SKN-1 inh: 12

Results for N#C[C@@H]1[C@H](c2ccccc2-c2cccc(F)c2)[C@H](CO)N1C(=O)NC1CCCCC1 ?
Ecoli rRNA inh: -10

Results for CC(C)(C)N(Cc1ccccc1)C(=O)COC(=O)c1ccc([N+](=O)[O-])o1 ?
Cneo AK release: -1; DAGLB inhibitor: -2; iPSC survival up: -2; MT1-MMP act inh: -3; SKN-1 inh: 1

From PubChem BioAssay
